According to ChEMBL document CHEMBL1145777 (J Med Chem, 2003):

Assays:
[1] = Binding affinity towards Opioid receptor delta 1 from guinea pig brain using [3H]naltrindole as radioligand
[2] = biological target: Kappa-type opioid receptor (Cavia porcellus) (UniProt P41144); experiment: Ratio of binding affinity of Opioid receptor kappa 1 to Opioid receptor mu 1 to Opioid receptor delta 1; kappa:mu:delta = 7:3:1
[3] = biological target: T1, Kappa-type opioid receptor (Homo sapiens, UniProt P41145); experiment: (§1) Incorporation of [35S]GTP-gamma-S, into CHO membranes expressing human Opioid receptor kappa 1; assay type: functional
T1 sequence (P41145 whole entry): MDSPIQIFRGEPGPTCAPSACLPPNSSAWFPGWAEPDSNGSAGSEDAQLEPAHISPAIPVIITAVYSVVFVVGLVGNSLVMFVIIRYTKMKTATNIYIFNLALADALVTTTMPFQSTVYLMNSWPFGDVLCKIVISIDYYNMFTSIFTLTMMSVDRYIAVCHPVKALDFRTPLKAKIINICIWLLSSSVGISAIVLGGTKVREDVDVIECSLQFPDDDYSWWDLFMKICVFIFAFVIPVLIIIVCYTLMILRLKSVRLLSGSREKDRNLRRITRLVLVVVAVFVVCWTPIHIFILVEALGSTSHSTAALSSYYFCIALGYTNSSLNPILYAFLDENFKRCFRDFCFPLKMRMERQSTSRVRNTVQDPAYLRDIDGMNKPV

[4] = biological target: T2, Mu-type opioid receptor (Homo sapiens, UniProt P35372); experiment: Incorporation of [35S]GTP-gamma-S, into CHO membranes expressing human Opioid receptor mu 1; assay type: functional
T2 sequence (P35372 whole entry): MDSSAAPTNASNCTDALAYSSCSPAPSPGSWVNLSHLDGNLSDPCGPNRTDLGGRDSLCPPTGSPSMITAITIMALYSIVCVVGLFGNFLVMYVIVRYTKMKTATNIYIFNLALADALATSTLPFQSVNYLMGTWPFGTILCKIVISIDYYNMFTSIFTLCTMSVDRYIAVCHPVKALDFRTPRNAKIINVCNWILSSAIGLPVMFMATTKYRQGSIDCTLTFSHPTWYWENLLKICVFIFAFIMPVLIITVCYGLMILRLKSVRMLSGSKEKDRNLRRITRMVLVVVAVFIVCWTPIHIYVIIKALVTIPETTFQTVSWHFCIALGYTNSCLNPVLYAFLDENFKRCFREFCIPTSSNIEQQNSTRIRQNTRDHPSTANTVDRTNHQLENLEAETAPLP

[5] = biological target: Mu-type opioid receptor (Cavia porcellus, UniProt P97266); experiment: Binding affinity towards Opioid receptor mu 1 from guinea pig brain using [3H]DAMGO as radioligand
Sequence of Mu-type opioid receptor (Cavia porcellus, UniProt P97266) (P97266 whole entry): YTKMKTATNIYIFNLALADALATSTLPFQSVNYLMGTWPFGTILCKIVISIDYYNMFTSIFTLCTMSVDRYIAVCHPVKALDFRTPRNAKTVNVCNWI

[6] = biological target: T2, Mu-type opioid receptor; experiment: Incorporation of [35S]- GTPgammaS into CHO membranes expressing human Opioid receptor mu 1
[7] = biological target: Kappa-type opioid receptor (Cavia porcellus, UniProt P41144); experiment: Binding affinity towards Opioid receptor kappa 1 from guinea pig brain using [3H]U-69593 as radioligand
Sequence of Kappa-type opioid receptor (Cavia porcellus, UniProt P41144) (P41144 whole entry): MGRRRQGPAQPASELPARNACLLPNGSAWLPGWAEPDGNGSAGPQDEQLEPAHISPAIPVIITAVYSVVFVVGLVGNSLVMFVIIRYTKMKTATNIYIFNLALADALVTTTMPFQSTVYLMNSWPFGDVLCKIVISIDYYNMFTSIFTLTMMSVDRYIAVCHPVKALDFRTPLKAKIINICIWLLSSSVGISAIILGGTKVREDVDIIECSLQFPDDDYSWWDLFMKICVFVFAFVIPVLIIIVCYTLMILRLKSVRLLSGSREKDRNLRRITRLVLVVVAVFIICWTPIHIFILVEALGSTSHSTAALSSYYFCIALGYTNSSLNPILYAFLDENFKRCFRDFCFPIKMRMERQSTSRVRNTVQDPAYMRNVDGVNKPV
Summary of the method: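 Uses 1 nM [3H]U69,593 with guinea pig brain membrane protein (500 µg), 12 concentrations, 50 mM Tris-HCl pH 7.5, 60 min at 25 °C. Nonspecific binding with 10 µM naloxone. Filters pre-soaked in 0.1% polyethylenimine; bound label counted.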

[8] = biological target: T1, Kappa-type opioid receptor; experiment: as §1; assay type: functional; remark: listed apart in the source
[9] = biological target: Kappa-type opioid receptor (Cavia porcellus) (UniProt P41144); experiment: Ratio of binding affinity of Opioid receptor kappa 1 to Opioid receptor mu 1 to Opioid receptor delta 1; kappa:mu:delta = 28:12:1
[10] = biological target: Kappa-type opioid receptor (Cavia porcellus) (UniProt P41144); experiment: Ratio of binding affinity of Opioid receptor kappa 1 to Opioid receptor mu 1 to Opioid receptor delta 1; kappa:mu:delta = 47:26:1
[11] = biological target: Kappa-type opioid receptor (Cavia porcellus) (UniProt P41144); experiment: Ratio of binding affinity of Opioid receptor kappa 1 to Opioid receptor mu 1 to Opioid receptor delta 1; kappa:mu:delta = 11:7:1
[12] = biological target: Kappa-type opioid receptor (Cavia porcellus) (UniProt P41144); experiment: Ratio of binding affinity of Opioid receptor kappa 1 to Opioid receptor mu 1 to Opioid receptor delta 1; kappa:mu:delta = 150:7:1
[13] = biological target: Kappa-type opioid receptor (Cavia porcellus) (UniProt P41144); experiment: Ratio of binding affinity of Opioid receptor kappa 1 to Opioid receptor mu 1 to Opioid receptor delta 1; kappa:mu:delta = 16:14:1
[14] = biological target: Kappa-type opioid receptor (Cavia porcellus) (UniProt P41144); experiment: Ratio of binding affinity of Opioid receptor kappa 1 to Opioid receptor mu 1 to Opioid receptor delta 1; kappa:mu:delta = 5:4:1
[15] = biological target: Kappa-type opioid receptor (Cavia porcellus) (UniProt P41144); experiment: Ratio of binding affinity of Opioid receptor kappa 1 to Opioid receptor mu 1 to Opioid receptor delta 1; kappa:mu:delta = 29:18:1
[16] = biological target: Kappa-type opioid receptor (Cavia porcellus) (UniProt P41144); experiment: Ratio of binding affinity of Opioid receptor kappa 1 to Opioid receptor mu 1 to Opioid receptor delta 1; kappa:mu:delta = 1:1:1
[17] = biological target: Kappa-type opioid receptor (Cavia porcellus) (UniProt P41144); experiment: Ratio of binding affinity of Opioid receptor kappa 1 to Opioid receptor mu 1 to Opioid receptor delta 1; kappa:mu:delta = 9:5:1

Sequence of Kappa-type opioid receptor (Cavia porcellus) (P41144 whole entry): as above

CNc1ccc2c(c1)[C@@]1(C)CCN(CC3CC3)C(C2)[C@@H]1C gave a Ki [1] of 470 nM.

For CC[C@@]12CCN(CC3CC3)C(C(=O)c3ccc(N)cc31)[C@@H]2C (single isomer, unassigned; (-)) [listing 1 of 2 here], the Ratio [2] was 7, the Emax [3] was 110% and the Emax [4] was 10%.

CC[C@@]12CCN(CC3CC3)C(C(=O)c3ccc(N)cc31)[C@@H]2C (stereo in doubt; 44) [listing 1 of 2 here] gave a Ki [5] of 7.3 nM, an EC50 [6] of 62 nM and a Ki [7] of 0.34 nM. The EC50 [8] was 4.4 nM.

Compound C[C@H]1C2Cc3ccc(N4CCN(C)CC4)cc3[C@@]1(C)CCN2CC1CC1 has a Ki [1] of 250 nM and a Ratio [9] of 28.

In the case of C[C@H]1C2C(=O)c3ccc(O)cc3[C@@]1(C)CCN2CC1CC1, the EC50 [6] is reported as 21 nM, the Emax [3] is reported as 80% and the Emax [4] is reported as 40%. It also gave a Ki [7] of 1 nM and an EC50 [8] of 3.3 nM.

Work on C[C@H]1C2Cc3ccc(NCc4ccccc4)cc3[C@@]1(C)CCN2CC1CC1 (single isomer, unassigned; (-)) yielded a Ki [1] of 54 nM.

In the case of C[C@H]1[C@H]2Cc3ccc(O)cc3[C@]1(C)CCN2CC1CC1 (stereo in doubt; (-)2) [CYCLAZOCINE], the EC50 [8] is reported as 1.2 nM.

Work on C[C@H]1[C@H]2Cc3ccc(O)cc3[C@]1(C)CCN2CC1CC1 (stereo in doubt) yielded an Emax [3] of 90%.

C[C@H]1[C@H]2Cc3ccc(Nc4ccccc4)cc3[C@@]1(C)CCN2CC1CC1 [listing 1 of 2 here] showed an Emax [3] of 120% and an Emax [4] of 50%.

With CC[C@@]12CCN(CC3CC3)C(C(=O)c3ccc(O)cc31)[C@@H]2C (single isomer, unassigned; (-)) the Emax [3] was 170% and the Emax [4] was 70%.

In the case of CC[C@@]12CCN(CC3CC3)C(C(=O)c3ccc(Nc4ccccc4)cc31)[C@@H]2C, the Ki [5] is reported as 10 nM, the EC50 [6] is reported as 22 nM and the Emax [3] is reported as 110%. It also gave an Emax [4] of 70%, a Ki [7] of 2.2 nM and an EC50 [8] of 5.9 nM.

C[C@H]1[C@H]2Cc3ccc(O)cc3[C@]1(C)CCN2CC1CC1 (stereo in doubt; (-)2) showed an Emax [3] of 100% and an Emax [4] of 50%.

Compound C[C@H]1[C@H]2Cc3ccc(N)cc3[C@@]1(C)CCN2C[C@@H]1CCCO1 has a Ki [5] of 14 nM, a Ratio [10] of 47 and an Emax [3] of 330%. The Ki [7] was 7.8 nM and the EC50 [8] was 70 nM.

Work on CC[C@@]12CCN(CC3CC3)C(C(=O)c3ccc(N)cc31)[C@@H]2C (single isomer, unassigned; (+)) [listing 1 of 2 here] yielded a Ki [5] of 17 nM and a Ki [7] of 91 nM.

In the case of C[C@H]1[C@H]2Cc3ccc(Nc4ccccc4)cc3[C@@]1(C)CCN2CC1CC1 (stereo in doubt; 10) [listing 1 of 2 here], the Ratio [11] is reported as 11.

Work on C[C@H]1C2Cc3ccc(NCc4ccccc4)cc3[C@@]1(C)CCN2CC1CC1 (stereo in doubt; 25) yielded a Ki [1] of 57 nM.

In the case of CC[C@@]12CCN(CC3CC3)C(C(=O)c3ccc(O)cc31)[C@@H]2C (single isomer, unassigned; (-)) [ETHYLKETOCYCLAZOCINE], the Ki [5] is reported as 0.73 nM and the EC50 [6] is reported as 5.5 nM.

C[C@H]1C2Cc3ccc(Nc4ccccn4)cc3[C@@]1(C)CCN2CC1CC1 gave a Ki [5] of 4.2 nM and a Ki [7] of 9.2 nM.

With CC[C@@]12CCN(CC3CC3)C(C(=O)c3ccc(N)cc31)[C@@H]2C (stereo in doubt; 44) [listing 2 of 2 here] the Ratio [12] was 150, the Emax [3] was 100% and the Emax [4] was 60%.

C[C@H]1C2Cc3ccc(N)cc3[C@@]1(C)CCN2CC1CC1 showed a Ki [1] of 110 nM.

For C[C@H]1C2Cc3ccc(N4CCCC4)cc3[C@@]1(C)CCN2CC1CC1, the Ki [1] was 1800 nM.

C[C@H]1C2Cc3ccc(N(C)C)cc3[C@@]1(C)CCN2CC1CC1 (single isomer, unassigned; (+)) showed a Ki [5] of 50000 nM and a Ki [7] of 3000 nM.

C[C@H]1C2Cc3ccc(Nc4ccncc4)cc3[C@@]1(C)CCN2CC1CC1 gave a Ki [5] of 18 nM and a Ki [7] of 2.9 nM.

Compound C[C@H]1[C@H]2Cc3ccc(O)cc3[C@]1(C)CCN2CC1CC1 (stereo in doubt) [CYCLAZOCINE] has an EC50 [8] of 1.6 nM.

With C[C@H]1C2Cc3ccc(Nc4ccc(C(F)(F)F)cc4)cc3[C@@]1(C)CCN2CC1CC1 the Ki [5] was 13 nM, the Ratio [13] was 16 and the Ki [7] was 11 nM.

Compound C[C@H]1[C@H]2Cc3ccc(Nc4ccccc4)cc3[C@@]1(C)CCN2CC1CC1 (stereo in doubt; (+)12) has a Ki [1] of 270 nM.

With C[C@H]1[C@H]2Cc3ccc(Nc4ccccc4)cc3[C@@]1(C)CCN2CC1CC1 (stereo in doubt; 10) [listing 2 of 2 here] the Ki [1] was 9.4 nM.

In the case of COc1cccc(Nc2ccc3c(c2)[C@@]2(C)CCN(CC4CC4)C(C3)[C@@H]2C)c1, the Ki [5] is reported as 1.8 nM and the Ki [7] is reported as 1 nM.

In the case of C[C@H]1[C@H]2Cc3ccc(O)cc3[C@@]1(C)CCN2C[C@@H]1CCCO1, the Ki [5] is reported as 0.17 nM, the Emax [3] is reported as 70% and the Ki [7] is reported as 0.073 nM. The EC50 [8] was 4 nM.

C[C@H]1C2Cc3ccc(N4CCOCC4)cc3[C@@]1(C)CCN2CC1CC1 showed a Ki [1] of 2800 nM and a Ratio [14] of 5.

COc1ccc(Nc2ccc3c(c2)[C@@]2(C)CCN(CC4CC4)C(C3)[C@@H]2C)cc1 showed a Ki [5] of 0.47 nM, a Ratio [15] of 29 and a Ki [7] of 0.29 nM.

CC[C@@]12CCN(CC3CC3)C(C(=O)c3ccc(O)cc31)[C@@H]2C (single isomer, unassigned; (+)) [ETHYLKETOCYCLAZOCINE] showed a Ki [5] of 320 nM.

C[C@H]1C2Cc3ccc(Nc4cccnc4)cc3[C@@]1(C)CCN2CC1CC1 gave a Ki [5] of 0.64 nM, an Emax [3] of 90% and a Ki [7] of 0.5 nM. The EC50 [8] was 10 nM.

With C[C@H]1C2Cc3ccc(N=C(c4ccccc4)c4ccccc4)cc3[C@@]1(C)CCN2CC1CC1 the Ki [5] was 360 nM, the Ki [7] was 170 nM and the Ratio [16] was 1.

CC[C@@]12CCN(CC3CC3)C(C(=O)c3ccc(N)cc31)[C@@H]2C (single isomer, unassigned; (+)) [listing 2 of 2 here] gave a Ratio [17] of 9.

For C[C@H]1[C@H]2Cc3ccc(Nc4ccccc4)cc3[C@@]1(C)CCN2C[C@@H]1CCCO1, the Ki [5] was 2.8 nM and the Ki [7] was 2 nM.

For Cc1ccc(Nc2ccc3c(c2)[C@@]2(C)CCN(CC4CC4)C(C3)[C@@H]2C)cc1, the Ki [5] was 0.91 nM, the Ratio [11] was 11 and the Ki [7] was 0.57 nM.

In the case of COc1ccc(CNc2ccc3c(c2)[C@@]2(C)CCN(CC4CC4)C(C3)[C@@H]2C)cc1, the Ki [5] is reported as 7.8 nM and the Ki [7] is reported as 71 nM.

CC(C)Nc1ccc2c(c1)[C@@]1(C)CCN(CC3CC3)C(C2)[C@@H]1C showed a Ki [1] of 460 nM.

Work on CC[C@@]12CCN(CC3CC3)C(C(=O)c3ccc(N)cc31)[C@@H]2C (single isomer, unassigned; (-)) [listing 2 of 2 here] yielded a Ki [5] of 2.7 nM, an EC50 [6] of 92 nM and a Ki [7] of 1.1 nM. For the same compound, the EC50 [8] was 2.8 nM.

Work on CCNc1ccc2c(c1)[C@@]1(C)CCN(CC3CC3)C(C2)[C@@H]1C yielded a Ki [1] of 19 nM.

In the case of C[C@H]1C2Cc3ccc(N(C)C)cc3[C@@]1(C)CCN2CC1CC1 (stereo in doubt; 30), the Ki [1] is reported as 1500 nM.

Compound C[C@H]1C2C(=O)c3ccc(N)cc3[C@@]1(C)CCN2CC1CC1 has a Ki [5] of 3.6 nM, an EC50 [6] of 180 nM and an Emax [3] of 70%. It also gave an Emax [4] of 80%, a Ki [7] of 0.8 nM and an EC50 [8] of 9.7 nM.

Work on C[C@H]1C2Cc3ccc(NCc4ccc(Cl)cc4)cc3[C@@]1(C)CCN2CC1CC1 yielded a Ki [5] of 8.8 nM and a Ki [7] of 7.2 nM.

With C[C@@H]1[C@@H]2Cc3ccc(N)cc3[C@]1(C)CCN2CC1CC1 the Ki [5] was 780 nM and the Ki [7] was 506 nM.

In the case of C[C@H]1C2Cc3ccc(N(C)C)cc3[C@@]1(C)CCN2CC1CC1 (single isomer, unassigned; (-)), the Ki [5] is reported as 46 nM and the Ki [7] is reported as 18 nM.

Work on C[C@H]1[C@H]2Cc3ccc(N)cc3[C@@]1(C)CCN2CC1CC1 yielded a Ki [1] of 12 nM, an Emax [3] of 80% and an EC50 [8] of 20 nM.

For C[C@H]1[C@H]2Cc3ccc(Nc4ccccc4)cc3[C@@]1(C)CCN2CC1CC1 [listing 2 of 2 here], the EC50 [6] was 15 nM and the EC50 [8] was 3.8 nM.

With C[C@H]1C2Cc3cc4c(cc3[C@@]1(C)CCN2CC1CC1)[nH]c1ccccc14 the Ki [7] was 9.6 nM.
